# Published values pooled from the literature.
# Target: Cyclin-dependent kinase-like 1 (CDKL1, Homo sapiens, UniProt Q00532)
SMILES,assay,conditions,remaining binding [%]
CN(C)c1ncc(F)c(-c2cnn3ncccc23)n1,binding,1 µM,100
C[C@@H](c1ccc(-n2cnc3c(N)ncnc32)cc1)N1CCc2nn(C)c(Cc3ccccc3)c2C1=O,"binding, competition with immobilised ligand",0.1 µM,58
O=C(c1ccc(Nc2nccc(-c3cc4ccccc4s3)n2)cc1)N1CCC(N2CCCC2)CC1,"binding, competition with immobilised ligand",1 µM,71
COc1cnc(Nc2cccc(S(N)(=O)=O)c2)nc1N1CCN(c2ccccc2)CC1,"binding, competition with immobilised ligand",1 µM,86
O=C(c1ccc(Nc2ncc(Cl)c(-c3ccc(Cl)s3)n2)cc1)N1CCC(N2CCCC2)CC1,"binding, competition with immobilised ligand",1 µM,32
Cc1nc(N2CC[C@@H](O)C2)ncc1-c1cc(C(F)(F)F)cc2[nH]ncc12,"binding, competition with immobilised ligand",1 µM,77
O=C(Nc1c[nH]nc1C(=O)NC1CCNCC1)c1cc(F)cc(F)c1,"binding, competition with immobilised ligand",1 µM,95
C[C@@H](c1cccc(C#N)c1)n1cc(Cl)cc(C(N)=O)c1=N,"binding, competition with immobilised ligand",1 µM,100
Cc1cnn2ncc(-c3ccnc(N(C)C)n3)c2c1,binding,1 µM,73
Cc1nccc(COC(=O)N2C[C@@H]3[C@@H](CNC(=O)c4ccc5[nH]nnc5c4)[C@@H]3C2)n1,"cell-free assay, competition with immobilised ligand",1 µM,81
CCN1CCN(Cc2ccc(C(=O)Nc3ccc(C)c(Oc4ccc5c(c4)CC(=O)N5)c3)cc2C(F)(F)F)CC1,"binding, competition with immobilised ligand",1 µM,100
C=CC(=O)N1CCC(C(=O)NCC(=O)N2CCN(c3nc(-c4cnc(N)nc4C(F)F)nc(N4CCOCC4)n3)CC2)CC1,"binding, competition with immobilised ligand",1 µM,90
COc1ccnn2ncc(-c3ccnc(N(C)C)n3)c12,binding,1 µM,87
Cc1cnc(Nc2ccc(C(=O)N3CCC(N4CCCC4)CC3)cc2)nc1-c1cc2ccccc2s1,"binding, competition with immobilised ligand",1 µM,50
C[C@H]1CCN(c2nccc(-c3cnn4ncccc34)n2)C1,binding,1 µM,62
CNCc1ccccc1-c1csc([C@@H](C)Nc2nc(C)nc3cc(OC)c(OC)cc23)c1,"cell-free assay, competition with immobilised ligand",1 µM,93
COc1ncc2cc3ccccc3nc2c1C#N,"binding, competition with immobilised ligand",5 µM,100
CNC(=O)Nc1ccc2c(c1)CC[C@@]21OC(=O)N(CC(=O)N(Cc2ccc(F)cc2)[C@@H](C)C(F)(F)F)C1=O,"binding, competition with immobilised ligand",1 µM,86
CN(CCCC(F)(F)F)c1nccc(-c2cnn3ncccc23)n1,binding,1 µM,83
C[C@H](c1ccnc(Nc2nc3ccc(-c4cc(N(C)C)ncn4)cc3[nH]2)c1)N1CCN(C(=O)CC(F)(F)F)CC1,"binding, competition with immobilised ligand",0.1 µM,100
FC(F)(F)Oc1cccc(-c2cnc3ccc(-c4ccncc4)nn23)c1,"cell-free assay, competition with immobilised ligand",5 µM,68
